Measured values published in publication PMC7557949 (ACS Omega, 2020).
Values after ≈ are worked out from the molar mass of the structure shown.

Columns and labels:
[1] = system: herpes simplex virus type 1 (HSV-1); test: Plaque assay, antiviral activity against HSV-1; type: cell-based; settings: for mean % of reduction, herpes simplex virus: nontoxic dose of compound, average of three independent measurements
[2] = system: ED-43/SG-Feo (VYG) replicon of hepatitis C virus genotype 4a (HCVcc); test: Antiviral bioassay against ED-43/SG-Feo; type: cell-based; settings: nontoxic dose of compound; average of three independent measurements
Method in brief: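 Huh 7.5 cells carrying the ED-43/SG-Feo (VYG) HCV genotype 4a subgenomic replicon were treated with the nontoxic dose of test compound. Replicon RNA copies were quantified by TaqMan qRT-PCR, and the result was expressed as percent reduction.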

[3] = system: S. aureus (ATCC:6538); test: Agar well diffusion, inhibition zone; type: cell-based, Staphylococcus aureus; settings: for zone of inhibition at 15000 µg/mL: Staphylococcus aureus, 24 h, read-out: diameter of the IZ, S. aureus (ATCC:6538)
Method in brief: (§1)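 Agar well diffusion. Saline inoculum adjusted to McFarland 0.5 ([…]), i.e. OD 0.13 at 625 nm, and swabbed over dried agar. After 15 min drying, 6 mm wells received 100 μL of test compound at 15 mg/mL. Plates incubated at 37 °C; bacterial zones read in mm after 24 h incubation […]. Triplicate, reported as mm ± SD. Gentamicin and ampicillin served as reference drugs.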

[4] = system: S. mutans (ATCC:25175); test: Agar well diffusion, inhibition zone; type: cell-based; settings: Streptococcus mutans, 24 h, read-out: diameter of the IZ, S. mutans (ATCC:25175)
Method in brief: as §1

[5] = system: E. coli (ATCC:3008); test: Agar well diffusion, inhibition zone; type: cell-based, Escherichia coli; settings: 15 mg/mL, 100 μL per well; mm ± SD
Method in brief: as §1

[6] = system: C. albicans (ATCC:10231); test: Agar well diffusion, inhibition zone; type: cell-based, Candida albicans; settings: 15 mg/mL, 100 μL per well; mm ± SD
Method in brief: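 Fungal plates were poured and agar dried 15 min. 6 mm wells were cut with a sterile borer and filled with 100 μL test compound solution at 15 mg/mL. Inhibition zone diameter (mm) was read after 48 h incubation. Triplicate, reported as mm ± SD.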

[7] = system: coxsackievirus B4 (CBV4); test: Plaque assay, antiviral activity against CBV4; type: cell-based; settings: nontoxic dose of compound; average of three independent measurements
Method in brief: (§2)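 Plaque reduction. Nontoxic dilutions of test compound were mixed 1:1 with virus at 1 × 105, 1 × 106 or 1 × 107, for 0.5 h at 37 °C. 10-fold dilutions went onto BGM (CBV4), FRHK4 (HAV HM 175) or Hep-2 (adenovirus 7), with 1 h adsorption at 37 °C. Overlay was 2× DMEM plus 1% agarose. Cells were formalin-fixed and crystal violet-stained, and plaques counted. Triplicate. IC50 is the half-maximal plaque-reduction concentration.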

[8] = system: hepatitis A virus HM 175 (HAV HM 175); test: Plaque assay, antiviral activity against HAV HM 175; type: cell-based; settings: nontoxic dose of compound; average of three independent measurements
Method in brief: as §2

[9] = system: adenovirus type 7 (HAdV7); test: Plaque assay, antiviral activity against adenovirus type 7; type: cell-based; settings: nontoxic dose of compound; average of three independent measurements
Method in brief: as §2

[10] = system: S. aureus (ATCC:6538); test: MIC, twofold serial dilution in agar; type: cell-based; settings: Staphylococcus aureus, read-out: MIC, S. aureus (ATCC:6538)
[11] = system: S. mutans (ATCC:25175); test: MIC, twofold serial dilution in agar; type: cell-based; settings: Streptococcus mutans, read-out: MIC, S. mutans (ATCC:25175)
[12] = biological target: T1, dihydrofolate reductase (DHFR) (Homo sapiens, UniProt P00374); test: DHFR inhibitor screening assay; type: biochemical; settings: for IC50: IC50 on the DHFR, average of three measurements; for inhibition at 0.01 µg/mL: read-out: percent inhibition of DHFR at 0.01 (μg/mL); for inhibition at 0.1 µg/mL: read-out: percent inhibition of DHFR at 0.1 (μg/mL); for inhibition at 1 µg/mL: read-out: percent inhibition of DHFR at 1 (μg/mL); for inhibition at 10 µg/mL: read-out: percent inhibition of DHFR at 10 (μg/mL)
T1 sequence (P00374 1-187): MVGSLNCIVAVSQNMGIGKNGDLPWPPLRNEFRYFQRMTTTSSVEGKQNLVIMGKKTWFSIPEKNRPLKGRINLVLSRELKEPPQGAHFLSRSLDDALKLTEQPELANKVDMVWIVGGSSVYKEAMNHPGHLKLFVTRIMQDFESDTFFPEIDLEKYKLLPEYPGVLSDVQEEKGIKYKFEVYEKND

[13] = system: K. pneumonia (ATCC:4415); test: MIC, twofold serial dilution in agar; type: cell-based; settings: Klebsiella pneumoniae, read-out: MIC, K. pneumonia (ATCC:4415)
[14] = Cytotoxicity test on Vero cell line; type: cell-based; settings: African green monkey, uninfected Vero cells
Method in brief: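 Test compound was dissolved at 50 mg/mL in DMSO and decontaminated with 100× antimycotic–antibiotic mix. Cells were seeded at 2 × 10^5 cells/mL and grown 24 h at 37 °C, 5% CO2, to monolayers. Bi-fold dilutions in DMEM were applied for 72 h. Read by daily microscopy for morphology and by trypan blue (0.4%) viable counts. CC50 taken as the concentration giving 50% of untreated-cell OD492.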

[15] = biological target: Hsp90α (Homo sapiens, UniProt P07900); test: Hsp90α; type: biochemical
Method in brief: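 AlphaScreen kit assay for Hsp90α C-terminal binding to PPID. Hsp90α was diluted to 1.5 ng/μL in assay buffer and premixed with test compound. The reaction was started with PPID diluted to 10 ng/μL and run 30 min at room temperature. Glutathione acceptor beads were added for 30 min, then streptavidin donor beads for 1 h, and Alpha counts read. Triplicate; percent inhibition calculated against control.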

Hsp90α, sequence (P07900 535-732 limits assumed): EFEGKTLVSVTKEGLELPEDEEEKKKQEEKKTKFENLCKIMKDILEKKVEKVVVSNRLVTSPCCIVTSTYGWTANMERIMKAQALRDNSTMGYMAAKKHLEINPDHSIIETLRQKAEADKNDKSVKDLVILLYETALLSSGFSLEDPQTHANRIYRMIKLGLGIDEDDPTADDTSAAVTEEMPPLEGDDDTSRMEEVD

Structure (SMILES)	mean % of reduction, herpes simplex virus [1] [%]	mean % of reduction, HCVcc genotype 4 [2] [%]	zone of inhibition at 15000 µg/mL [3] [mm]	zone of inhibition at 15000 µg/mL [4] [mm]	diameter of the IZ, C. albicans (ATCC:10231) [6] [mm]	mean % of reduction, CBV4 [7] [%]	mean % of reduction, HAV HM 175 [8] [%]	mean % of reduction, adenovirus type 7 [9] [%]	further results
CSc1c(-c2nc3ccccc3s2)c(N)n(NS(=O)(=O)c2ccccc2)c(=O)c1C#N [8a, N-(6-Amino-5-(benzo[d]thiazol-2-yl)-3-cyano-4-(methylthio)-2-oxopyridin-1(2H)-yl)benzenesulfonamide]	30.0 ± 0.25	20.0 ± 0.10	25.8 ± 0.5	19.8 ± 1	–	–	–	–	–
CCSc1c(-c2nc3ccccc3s2)c(N)n(NS(=O)(=O)c2ccc(C)cc2)c(=O)c1C#N [8d, N-(6-Amino-5-(benzo[d]thiazol-2-yl)-3-cyano-4-(ethylthio)-2-oxopyridin-1(2H)-yl)-4-methylbenzenesulfonamide]	–	–	29.9 ± 0.6	12.5 ± 1	–	–	–	–	–
Cc1ccc(S(=O)(=O)Nn2c(N)c(-c3nc4ccccc4s3)c3[nH]nc(N)c3c2=O)cc1 [9b, N-(3,6-Diamino-7-(benzo[d]thiazol-2-yl)-4-oxo-1H-pyrazolo[4,3-c]pyridin-5(4H)-yl)-4-methylbenzenesulfonamide]	–	–	–	–	24.3 ± 0.5	–	–	–	diameter of the IZ, E. coli (ATCC:3008) [5]: 15.0 ± 0.5 mm
Nc1n[nH]c2c(-c3nc4ccccc4s3)c(N)n(NS(=O)(=O)c3ccccc3)c(=O)c12 [9a, N-(3,6-Diamino-7-(benzo[d]thiazol-2-yl)-4-oxo-1H-pyrazolo[4,3-c]pyridin-5(4H)-yl)benzenesulfonamide]	20.0 ± 0.15	13.3 ± 0.10	34 ± 1	13.9 ± 0.5	–	13.3 ± 0.10	10.0 ± 0.10	10.0 ± 0.10	diameter of the IZ, S. aureus (ATCC:6538) ([3]; 15 mg/mL, 100 μL per well, mm ± SD): 34.0 ± 1.0 mm; MIC [10]: 125 µg/mL (≈ 276 µM); MIC [11]: 1000 µg/mL (≈ 2210 µM); IC50 [12]: 1540 nM; inhibition at 0.01 µg/mL [12]: 22.6%; inhibition at 0.1 µg/mL [12]: 33.8%; inhibition at 1 µg/mL [12]: 53.6%; inhibition at 10 µg/mL [12]: 68.4%
CSc1c(-c2nc3ccccc3[nH]2)c(N)n(NS(=O)(=O)c2ccccc2)c(=O)c1C#N [13a, N-(6-Amino-5-(1H-benzo[d]imidazol-2-yl)-3-cyano-4-(methylthio)-2-oxopyridin-1(2H)-yl)benzenesulfonamide]	20.0 ± 0.30	20.0 ± 0.15	30 ± 1	–	22.0 ± 0.5	20.0 ± 0.10	13.3 ± 0.10	10.0 ± 0.10	–
CCSC(SCC)=C(C#N)c1nc2ccccc2s1 [3b, 2-(Benzo[d]thiazol-2-yl)-3,3-bis(ethylthio)acrylonitrile]	26.7 ± 0.20	20.0 ± 0.25	–	–	–	20.0 ± 0.20	40.0 ± 0.30	30.0 ± 0.30	–
N#Cc1cc(C#N)c(=O)n(NS(=O)(=O)c2ccccc2)c1N [15a, N-(6-Amino-3,5-dicyano-2-oxopyridin-1(2H)-yl)benzenesulfonamide]	–	–	–	–	19.6 ± 2.0	–	–	–	–
CSc1c(-c2nc3ccccc3s2)c(N)n(NS(=O)(=O)c2ccc(C)cc2)c(=O)c1C#N [8b, N-(6-Amino-5-(benzo[d]thiazol-2-yl)-3-cyano-4-(methylthio)-2-oxopyridin-1(2H)-yl)-4-methylbenzenesulfonamide]	33.3 ± 0.25	26.7 ± 0.25	19.3 ± 1	10.7 ± 0.5	–	30.0 ± 0.15	36.7 ± 0.30	20.0 ± 0.20	MIC [13]: 125 µg/mL (≈ 258 µM); MIC [10]: 1000 µg/mL (≈ 2070 µM); MIC [11]: 250 µg/mL (≈ 517 µM); IC50 [12]: 2830 nM; inhibition at 0.01 µg/mL [12]: 19.9%; inhibition at 0.1 µg/mL [12]: 40.8%; inhibition at 1 µg/mL [12]: 50.4%; inhibition at 10 µg/mL [12]: 57.7%
CC1(C)S[C@@H]2[C@H](NC(=O)[C@H](N)c3ccccc3)C(=O)N2[C@H]1C(=O)O [ampicillin, reference compound]	–	–	32 ± 0.5	22 ± 0.5	–	–	–	–	MIC [10]: 62.5 µg/mL (≈ 179 µM); MIC [11]: 62.5 µg/mL (≈ 179 µM)
Nc1nc2c(ncn2COCCO)c(=O)[nH]1 [acyclovir, reference compound]	–	–	–	–	–	–	–	–	IC50 ([1]; Human alphaherpesvirus 1, Vero): 0.7 µg/mL (≈ 3.11 µM); CC50 at 72 h [14]: 2.8 µg/mL (≈ 12.4 µM); inhibition at 0.1 µg/mL ([15]; read-out: percentage inhibition of Hsp90α at 0.1 (μg/mL)): 11.2%; inhibition at 10 µg/mL ([15]; read-out: percentage inhibition of Hsp90α at 10 (μg/mL)): 52.3%; inhibition at 100 µg/mL ([15]; read-out: percentage inhibition of Hsp90α at 100 (μg/mL)): 84.1%
CCSc1c(-c2nc3ccccc3s2)c(N)n(NS(=O)(=O)c2ccccc2)c(=O)c1C#N [8c, N-(6-Amino-5-(benzo[d]thiazol-2-yl)-3-cyano-4-(ethylthio)-2-oxopyridin-1(2H)-yl)benzenesulfonamide]	10.0 ± 0.15	16.7 ± 0.15	24.5 ± 0.7	21.3 ± 1.1	–	13.3 ± 0.10	10.0 ± 0.15	10.0 ± 0.15	–
CSc1c(-c2nc3ccccc3[nH]2)c(N)n(NS(=O)(=O)c2ccc(C)cc2)c(=O)c1C#N [13b, N-(6-Amino-5-(1H-benzo[d]imidazol-2-yl)-3-cyano-4-(methylthio)-2-oxopyridin-1(2H)-yl)-4-methylbenzenesulfonamide]	–	–	28.9 ± 0.7	–	21.0 ± 0.1	–	–	–	–
